Results published in ChEMBL document CHEMBL3046420, “A new antifungal and cytotoxic C-methylated flavone glycoside from Picea neoveitchii” (2012).

Key:
Format in all cases: functional
[1] = system: Athelia rolfsii; experiment: Antifungal activity against Athelia rolfsii assessed as mycelial growth inhibition at 100 ug/disk after 2 to 4 days by disk diffusion method relative to control; conditions: Agroathelia rolfsii; for zone of inhibition at 100 µg/disc: read-out: DIZ; for inhibition of growth at 100 µg/disc: read-out: GI
Summary of the method: (§1)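 Disc diffusion on PDA in 90 mm Petri plates. Sterile 5 mm filter paper discs were loaded with 10 µL of a 10 mg/mL MeOH solution, air-dried and set at the plate centre. Four 5 mm fungal plugs were placed inverted 20 mm from the disc. Plates were incubated at 29 °C for 2–4 days, until growth in the MeOH blank reached the centre. The inhibitory zone was measured in mm and expressed as % of the carbendazim zone. Triplicate.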

[2] = system: Pyricularia grisea; experiment: Antifungal activity against Magnaporthe grisea assessed as mycelial growth inhibition at 100 ug/disk after 2 to 4 days by disk diffusion method relative to control; conditions: for zone of inhibition at 100 µg/disc: read-out: DIZ; for inhibition of growth at 100 µg/disc: read-out: GI
Summary of the method: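 Modified disc diffusion on PDA in 90 mm plates. Each 5 mm filter disc was loaded with 10 µL of a 10 mg/mL MeOH solution, air-dried and placed at the plate centre. Four 5 mm fungal plugs were set 20 mm from the disc. MeOH discs served as blank and carbendazim as positive control. Plates were incubated at 29 °C for 2–4 days. Inhibition zone (mm) was expressed as % of the carbendazim zone. Triplicate.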

[3] = Cytotoxicity against Spodoptera litura cells assessed as growth inhibition at 20 mg/L after 24 hr by MTT assay relative to control; conditions: read-out: GI
Summary of the method: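 SL cells were grown in Grace's insect medium with 9% newborn calf serum at 27.5 °C and used in log phase. Cells were seeded in 96-well plates for 24 h, then exposed for 24 h to compound (DMSO stock diluted in medium); controls got 0.5% DMSO. MTT (0.5 mg/mL) was added for 4 h, formazan dissolved in DMSO, and A570 read. Three separate experiments.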

[4] = system: Thielaviopsis paradoxa; experiment: Antifungal activity against Ceratocystis paradoxa assessed as mycelial growth inhibition at 100 ug/disc after 2 to 4 days by disk diffusion method relative to control; conditions: for zone of inhibition at 100 µg/disc: read-out: DIZ; for inhibition of growth at 100 µg/disc: read-out: GI; summary of the method: as §1
[5] = system: Alternaria mali; experiment: Antifungal activity against Alternaria mali assessed as mycelial growth inhibition at 100 ug/disk after 2 to 4 days by disk diffusion method relative to control; conditions: for zone of inhibition at 100 µg/disc: read-out: DIZ; for inhibition of growth at 100 µg/disc: read-out: GI; summary of the method: as §1

SMILES	zone of inhibition at 100 µg/disc [1]	inhibition of growth at 100 µg/disc [1]	zone of inhibition at 100 µg/disc [2]	inhibition of growth at 100 µg/disc [2]	inhibition of growth at 20 µg/mL [3]	zone of inhibition at 100 µg/disc [4]	inhibition of growth at 100 µg/disc [4]	zone of inhibition at 100 µg/disc [5]	inhibition of growth at 100 µg/disc [5]
O=c1c(O[C@@H]2O[C@H](CO)[C@@H](O)[C@H](O)[C@H]2O)c(-c2ccc(O[C@@H]3O[C@H](CO)[C@@H](O)[C@H](O)[C@H]3O)cc2)oc2cc(O)cc(O)c12	3.7 mm	31.9%	0 mm	0%	23.1%	0 mm	0%	2.4 mm	24.2%
COc1c(-c2ccc(O)cc2)oc2c(O[C@@H]3O[C@H](CO)[C@@H](O)[C@H](O)[C@H]3O)c(O)c(C)c(O)c2c1=O	9.4 mm	81%	7.6 mm	40.9%	62.5%	6.2 mm	24.1%	7.2 mm	72.7%
COc1c(-c2ccc(O[C@@H]3O[C@H](CO)[C@@H](O)[C@H](O)[C@H]3O)cc2)oc2c(O[C@@H]3O[C@H](CO)[C@@H](O)[C@H](O)[C@H]3O)c(O)c(C)c(O)c2c1=O	4.8 mm	41.4%	5.7 mm	30.6%	64.4%	0 mm	0%	4.3 mm	43.4%
O=c1cc(-c2ccc(O)cc2)oc2cc(O[C@@H]3O[C@H](CO)[C@@H](O)[C@H](O)[C@H]3O)cc(O)c12 [APIGETRIN]	4.8 mm	41.4%	3.3 mm	17.7%	7.8%	0 mm	0%	5.8 mm	58.6%
COC(=O)Nc1nc2ccccc2[nH]1 [CARBENDAZIM]	11.6 mm	100%	18.6 mm	100%	–	25.7 mm	100%	9.9 mm	100%
COc1cc(CCCO)ccc1O[C@@H]1O[C@H](CO)[C@@H](O)[C@H](O)[C@H]1O [DIHYDROCONIFERIN]	0 mm	0%	8.6 mm	46.2%	4%	0 mm	0%	3.1 mm	31.3%
C[C@@H]1O[C@@H](OC[C@H]2O[C@@H](OC(=O)/C=C/c3ccccc3)[C@H](O)[C@@H](O)[C@@H]2O)[C@H](O)[C@H](O)[C@H]1O [GLEDITSCHIASIDE A]	0 mm	0%	0 mm	0%	62.2%	0 mm	0%	0 mm	0%
COc1cc([C@H]2Oc3c(O)cc(CCCO)cc3[C@@H]2CO)ccc1O[C@@H]1O[C@@H](C)[C@H](O)[C@@H](O)[C@H]1O [MASSONIANOSIDE B]	0 mm	0%	7 mm	37.6%	17.9%	5.6 mm	21.8%	8.8 mm	88.9%
C=C(C)[C@H]1Cc2c(ccc3c2O[C@@H]2COc4cc(OC)c(OC)cc4[C@@H]2C3=O)O1 [ROTENONE]	–	–	–	–	74.4%	–	–	–	–
O=c1ccc2ccc(O[C@@H]3O[C@H](CO)[C@@H](O)[C@H](O)[C@H]3O)cc2o1 [SKIMMIN]	2.8 mm	24.1%	0 mm	0%	15.3%	1.5 mm	5.8%	0 mm	0%
O=C(/C=C/c1ccc(O)cc1)OC[C@H]1O[C@@H](Oc2c(-c3ccc(O)cc3)oc3cc(O)cc(O)c3c2=O)[C@H](O)[C@@H](O)[C@@H]1O [TILIROSIDE]	2.6 mm	22.4%	0 mm	0%	65%	7.1 mm	27.6%	5.5 mm	55.6%
